Screens from PubChem.
PAFAH2 inh: PAFAH2 (human) inhibition; Q99487; recombinant PAFAH2, FP-rhodamine activity probe, fluorescence polarization; inhibition, % at 3.39 µM; 340,000 tested, 0.99% active; AID 492956;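 active means inhibition above the mean over all tested compounds plus 3 SD, cut at about 30% in these data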;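 further: inhibitors block probe labeling of enzyme so polarization drops; 0% = enzyme with DMSO and 100% = wells lacking PAFAH2 protein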
NR3A LBD binder: NR3A (human) ligand-binding domain modulation. 340,000 tested, 2.5% active. NR3A LBD differential scanning fluorimetry, Tm shift; 0% = protein alone, 100% = glycine-bound protein. Tm shift relative to glycine control, % at 25 µM;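 active means melting temperature shift of at least 10% of the positive control shift, at one fixed dose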
pPAFAH inh: inhibitors of human plasma PAF acetylhydrolase (pPAFAH). 330,000 tested, 1.5% active. recombinant pPAFAH, FP-rhodamine probe fluorescence polarization. Q13093. AID 463082. inhibition, % at 3.39 µM;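 active means inhibition above the mean inhibition across the screen plus 3 SD, cut at about 25% in these data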;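 further: inhibitors block binding of the rhodamine activity-based probe so polarization drops; 0% = enzyme with DMSO and 100% = wells lacking pPAFAH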
PAFAH1B3 inh: inhibitors of human PAFAH1B3; recombinant PAFAH1B3, FP-rhodamine probe, fluorescence polarization; inhibition, % at 3.39 µM; 340,000 tested, 0.28% active; AID 492972;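 active means inhibition above the screen-wide average of all tested compounds plus 3 SD, cut at about 25% in these data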;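 further: 0% = enzyme with DMSO only and 100% = wells lacking PAFAH1B3 protein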
Target sequence (Q15102 whole entry, looked up): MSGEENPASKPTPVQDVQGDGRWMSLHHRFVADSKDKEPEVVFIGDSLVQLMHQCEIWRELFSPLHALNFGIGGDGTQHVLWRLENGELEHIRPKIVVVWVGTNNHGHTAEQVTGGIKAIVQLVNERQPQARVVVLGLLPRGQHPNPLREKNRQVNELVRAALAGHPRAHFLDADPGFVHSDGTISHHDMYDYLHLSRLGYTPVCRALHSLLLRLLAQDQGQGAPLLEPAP
PAFAH1B2 FP inh: PAFAH1B2 (human) inhibition; recombinant PAFAH1B2, FP-rhodamine activity probe, fluorescence polarization; inhibition, % at 3.39 µM; 340,000 tested, 1.2% active;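 active means inhibition above the mean of all tested compounds plus 3 SD, cut at about 24% in these data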;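 further: 0% = enzyme with DMSO and 100% = wells lacking PAFAH1B2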
UCH37 DUB inh: blocks the human deubiquitinase UCH37 | inhibition, % (no concentration beside the values) | AID 588478 | 330,000 tested, 0.33% active | Q9Y5K5 | purified proteasome/UCH37, Ub-AMC cleavage fluorescence;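 active means mean inhibition over replicate wells above about 20%, limit read from the data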;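 further: 0% = compound-free wells with enzyme and 100% = wells lacking proteasome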
Target sequence (Q9Y5K5 whole entry, looked up): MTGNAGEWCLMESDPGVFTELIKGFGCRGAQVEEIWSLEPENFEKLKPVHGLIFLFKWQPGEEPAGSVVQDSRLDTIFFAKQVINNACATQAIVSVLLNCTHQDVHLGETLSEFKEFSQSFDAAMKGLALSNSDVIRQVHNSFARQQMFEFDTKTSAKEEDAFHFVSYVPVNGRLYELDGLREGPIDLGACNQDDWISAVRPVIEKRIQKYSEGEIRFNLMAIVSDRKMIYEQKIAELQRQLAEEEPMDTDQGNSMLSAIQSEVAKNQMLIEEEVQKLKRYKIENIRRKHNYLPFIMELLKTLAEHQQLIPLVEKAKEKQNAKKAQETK
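System: Proteasome-associated human UCH37 deubiquitinase; Input: 0.15 nM proteasome in added enzyme buffer; Also added: Ub-AMC substrate from 1 µM stock; Incubation: 30 min compound-proteasome preincubation then 25 min substrate reaction, room temperature; Detection: fluorescence, ex 355 nm, em 460 nm; Read-out: % inhibition of Ub-AMC cleavage fluorescence; Benchmarks: no-proteasome and no-compound wells.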
PAFAH2 FP conf: confirmation of human PAFAH2 inhibitors; shares compounds with PAFAH2 inh; recombinant PAFAH2, FP-rhodamine activity probe, fluorescence polarization; inhibition, % at 3.39 µM; 2,300 tested, 65% active; AID 493030;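 active means mean inhibition over three repeats above a set limit taken from the earlier primary screen, cut at about 30% in these data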;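 further: inhibitor blocks binding of rhodamine activity probe so polarization falls; 0% = enzyme with DMSO and 100% = wells lacking PAFAH2 protein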
An asterisk follows results filed as active; . = not tested or not shown. Compounds with a hit are over-represented: about 4.8% of the library has one in this group of screens.

SMILES	PAFAH2 inh	NR3A LBD binder	pPAFAH inh	PAFAH1B3 inh	PAFAH1B2 FP inh	UCH37 DUB inh	PAFAH2 FP conf
COc1cccc(C(=O)OCC(=O)NCCC2=CCCCC2)c1	38*	0	22	2	3	3	23
CCOC(=O)c1ccccc1NC(=O)COC(=O)C1CC(=O)N(c2ccc3c(c2)OCCO3)C1 (centres undefined)	2	0	5	4	-7	3	.
CC1=C(C(=O)Nc2ccc(CC(=O)NCc3ccccc3C)cc2)SCCO1	-1	2	16	4	5	-2	.
O=C(NN=C1CCCc2ccccc21)C(O)c1ccccc1 (centres undefined)	.	.	.	.	.	3	.
Cc1cc(C)n2nc(-c3sccc3-n3c(C)ccc3C)cc2n1	9	-8	4	12	2	-11	.
Cc1onc(-c2ccccc2)c1-c1nc2ccccc2c(=O)o1	63*	1	-5	-1	5	-2	60*
Cc1ccc(NC(=O)COC(=O)/C=C/c2ccccc2)cc1S(=O)(=O)N1CCOCC1	58*	10	-1	-4	1	6	34*
O=C(COC(=O)c1ccc(Cl)c(S(=O)(=O)N2CCCCCC2)c1)Nc1ccccc1	44*	6	17	-21	-10	4	31*
COc1ccc(NC(=O)Cn2nnc(C(=O)Nc3ccc(F)c(Cl)c3)c2N)cc1	-14	-84	-3	-1	-3	4	.
O=C(COC(=O)c1ccccc1F)NC1CC1	30*	0	7	7	5	-1	28
COc1cc(C(=O)OCC(=O)N2CCCCC2C)ccc1OCc1c(C)noc1C (centres undefined)	32*	0	5	1	2	1	13
Cc1ccc(C)n1-c1sccc1C(=O)O	46*	-1	.	9	2	16	25
C=CCn1c(C)cc(C(=O)COC(=O)/C=C/c2c(C)nn(C3CCS(=O)(=O)C3)c2Cl)c1C (centres undefined)	53*	-1	6	2	-4	0	43*
O=C(COC(=O)c1cc(S(=O)(=O)N2CCOCC2)ccc1O)Nc1cc(S(=O)(=O)N2CCCC2)ccc1Cl	77*	-3	-2	8	8	-8	76*
NC(=O)C[n+]1cccc(C=NO)c1	.	.	.	.	.	0	.
COc1ccc(/C=C/C(=O)OCC(=O)NCC2CCCO2)cc1 (centres undefined)	37*	3	4	7	4	4	30*
CCN(CC)S(=O)(=O)c1cc(C(=O)OCC(=O)NC(=O)c2cccn2C)ccc1C	62*	1	18	-4	6	1	50*
CCC(=NNC(=O)c1csc(C)c1C)c1cccs1	.	.	.	.	.	6	.
CN(C)C(=O)CCc1ccc2c3c([nH]c2c1)[C@]1(C)[C@@H](C(=O)N2CCCCC2)C[C@H](CC(=O)NC(C)(C)C)C(=O)N1CC3	-1	-1	-5	4	0	-1	.
O=[N+]([O-])c1cccc(S(=O)(=O)NCCc2ccccc2)c1	10	1	3	12	10	1	.
O=C(COC(=O)c1ccc(NS(=O)(=O)c2cccs2)cc1O)NC1CCCCC1	34*	-4	18	12	8	3	17
C(=NNc1cc(N2CCCCC2)ncn1)c1ccco1	.	.	.	.	.	10	.
CCCCNC(=O)c1ccccc1NC(=O)c1ccc2c(c1)OCO2	47*	3	-5	8	4	-3	38*
COc1cc(/C=N/n2c(COc3ccccc3)n[nH]c2=S)cc(Br)c1O	52*	-2	4	7	10	.	38*
CCOC(=O)/C=C/C(=O)OCC(=O)Nc1c(Cl)cccc1Cl	12	3	1	-6	3	-1	.
SMILES	PAFAH2 inh	NR3A LBD binder	pPAFAH inh	PAFAH1B3 inh	PAFAH1B2 FP inh	UCH37 DUB inh	PAFAH2 FP conf
Cc1cc2[nH]c3c(c[n+](C)c4ccccc34)c2cc1C	0	-1	3	1	-2	-50	.
O=c1c2c(-c3ccccc3)csc2ncn1N=Cc1c2ccccc2cc2ccccc12	.	.	.	.	.	4	.
COc1cccc2sc(Nc3nc(-c4ccncc4)cs3)nc12	-4	-2	9	0	-4	6	.
Cn1cccc1C(=O)NC(=O)COC(=O)c1ccc(O)cc1	52*	-7	-2	2	0	3	45*
CC1(C)Cc2noc(N)c2C(C)(C)N1OC(=O)c1ccccc1	0	0	2	1	3	0	.
O=C(COC(=O)c1ccc(Cl)c(S(=O)(=O)NCc2ccccc2)c1)NC1CC1	21	1	14	10	9	0	.
O=C1CCNc2ccc(-c3ccccc3)cc21	0	-4	2	3	6	-24	.
O=C(COC(=O)c1ccc(Br)cc1)NCc1ccc(F)cc1	42*	1	20	10	0	5	27
Cc1cc(NN=C2CC(C)CC(C)(C)C2)nc2ccccc12 (centres undefined)	.	.	.	.	.	-6	.
O=C(CCCN1C(=O)/C(=C/c2ccccc2Cl)SC1=S)NNC(=O)c1ccc(Cl)cc1	-6	0	-4	-1	0	8	.
COc1ccc(C=NNC(=O)c2ccncc2)cc1OC	.	.	.	.	.	9	.
ON=C1CCCc2oc3c(c21)CCCC3	.	.	.	.	.	4	.
O=C(Nc1ccc(F)cc1)c1ccc(COc2ccccc2)cc1	-8	-14	6	5	-3	5	.
O=c1c2sccc2[nH]c(=S)n1Cc1ccccc1	63*	-5	4	5	1	2	52*
O=C(NC(c1ccccc1)c1cc(Cl)c2cccnc2c1O)c1cccnc1 (centres undefined)	.	.	14	.	.	1	.
O=C(O)CC1SC(=NN=Cc2ccccc2)N(c2ccc(O)cc2)C1=O (centres undefined)	.	.	.	.	.	4	.
COc1ccc(CC(C)=NNC(=S)Nc2ccccc2F)cc1	.	.	.	.	.	5	.
Cc1cc(C(=O)OCC(=O)NCc2ccc(Cl)cc2Cl)c(C)o1	37*	2	3	10	7	3	29
CC(CC(=O)NC1CCCC1)=NNC(=O)C1CCCCC1	.	.	.	.	.	5	.
COc1ccc(OC)c(/C=C/C(=O)OCC(=O)NCc2ccccc2)c1	46*	0	6	3	0	-87	28
Cc1ccc(C(=O)OCC(=O)Nc2cc(S(=O)(=O)N3CCOCC3)ccc2C)cc1	68*	1	5	3	1	-1	61*
COc1cccc(C(=O)OCC(=O)Nc2cc(C)on2)c1OC	74*	-1	8	7	2	4	52*
CC1CC1C(=O)OCC(=O)Nc1cccc(S(=O)(=O)NC2=NCCCCC2)c1 (centres undefined)	34*	-2	5	6	4	1	20
Cc1nc(N2CCC(C)CC2)c2c(C)c(C(=O)Nc3ccc4c(c3)OCCO4)sc2n1	5	-3	-3	1	5	-1	.
CCCS(=O)(=O)c1c(S(=O)(=O)CCC)c2ccc(C(N)=O)cn2c1C(=O)c1ccccc1	34*	-1	.	3	-4	1	24
Cc1ccc(C(=O)OCC(=O)c2ccc(Br)cc2)cc1S(=O)(=O)N1CCOCC1	34*	0	.	7	17	5	19
O=C(COC(=O)CC(c1ccccc1)c1ccccc1)Nc1cccc(F)c1	77*	-3	13	4	5	-1	69*
